ChEMBL document CHEMBL4190240, “Conventional and microwave-assisted synthesis of new 1H-benzimidazole-thiazolidinedione derivatives: A potential anticancer scaffold” (Eur J Med Chem, 2017)
Calls of active or inactive are those of the source. The calls are words filed in the database; no cut-off is given here.

Columns and labels:
[1] = test system: HT-1080; test: Cytotoxicity against human HT1080 cells assessed as cell growth inhibition after 48 hrs by MTT assay; type: functional, cell-based; settings: HT-1080, 48 h
[2] = test system: PC-3; test: Cytotoxicity against human PC3 cells assessed as cell growth inhibition after 48 hrs by MTT assay; type: functional, cell-based; settings: PC-3, 48 h
[3] = test system: HEK-293T; test: Cytotoxicity against HEK293T cells assessed as cell growth inhibition after 48 hrs by MTT assay; type: cell-based; settings: Homo sapiens
[4] = test system: A549; test: Cytotoxicity against human A549 cells assessed as cell growth inhibition after 48 hrs by MTT assay; type: functional, cell-based; settings: A549, 48 h
[5] = test system: HeLa; test: Cytotoxicity against human HeLa cells assessed as cell growth inhibition after 48 hrs by MTT assay; type: functional, cell-based
[6] = test system: MDA-MB-231; test: Cytotoxicity against human MDA-MB-231 cells assessed as cell growth inhibition after 48 hrs by MTT assay; type: functional, cell-based; settings: MDA-MB-231, 48 h
[7] = Selectivity index, ratio of IC50 for HEK293T cells to IC50 for human HT1080 cells; type: toxicity; settings: HEK293T cells versus HT1080 cells, read-out: Ratio IC50
[8] = Selectivity index, ratio of IC50 for HEK293T cells to IC50 for human MDA-MB-231 cells; type: toxicity; settings: HEK293T cells versus MDA-MB-231 cells, read-out: Ratio IC50
[9] = Selectivity index, ratio of IC50 for HEK293T cells to IC50 for human A549 cells; type: toxicity; settings: HEK293T cells versus A549 cells, read-out: Ratio IC50
[10] = Selectivity index, ratio of IC50 for HEK293T cells to IC50 for human PC3 cells; type: toxicity; settings: HEK293T cells versus PC3 cells, read-out: Ratio IC50
[11] = Selectivity index, ratio of IC50 for HEK293T cells to IC50 for human HeLa cells; type: toxicity; settings: HEK293T cells versus HeLa cells, read-out: Ratio IC50
[12] = test system: A549; test: Induction of apoptosis in human A549 cells assessed as loss of mitochondrial membrane potential at cytotoxic IC50 concentration after 24 hrs by rhodamine-123 dye based spectrofluorometery relative to control; type: functional
Outline: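 A549 cells (5×10^5 cells/mL) adhered overnight, treated 24 h at IC50 concentration, trypsinised, washed and stained with rhodamine-123 (10 µg/mL) in PBS 30 min at room temperature. After two PBS washes, fluorescence measured by spectrofluorometer versus DMSO control; mean ± SD of three independent experiments.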

[13] = test system: A549; test: Inhibition of filamentous actin polymerization in human A549 cells assessed as reduction in F-actin extension at the periphery at cytotoxic IC50 concentration after 24 hrs by rhodamine-phalloidin/Hoechst 33242 double staining based fluorescent microscopy; type: cell-based
Outline: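 A549 cells (1×10^6/well) grown on coverslips 24 h, treated 24 h at IC50 concentration, PBS-washed, fixed in 4% paraformaldehyde. Stained with rhodamine-phalloidin for F-actin and Hoechst 33242 for nuclei, mounted in anti-fade, imaged by fluorescence microscopy at 20X; DMSO-treated cells as control.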

[14] = test system: A549; test: Induction of apoptosis in human A549 cells assessed as early apoptotic cells at cytotoxic IC50 concentration after 24 hrs by Annexin V-FITC/propidium iodide dual staining based flow cyclometry (reference value: 9.8%); type: functional
[15] = test system: A549; test: Induction of apoptosis in human A549 cells assessed as necrotic cells at cytotoxic IC50 concentration after 24 hrs by Annexin V-FITC/propidium iodide dual staining based flow cytometry (reference value: 3.7%); type: functional
[16] = test system: A549; test: Induction of apoptosis in human A549 cells assessed as formation of shrinked nuclei at cytotoxic IC50 concentration after 24 hrs by Hoechst 33242-staining based fluorescent microscopy; type: functional, cell-based
Outline: (§1)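 A549 cells (5×10^4/well) adhered 24 h on coverslips, exposed 24 h to IC50 concentration, fixed 10 min in 4% paraformaldehyde at 4 °C, stained with Hoechst 33242 (5 µg/mL) 30 min at room temperature. Nuclear morphology examined by fluorescence microscopy (ex 350/em 460 nm, 40x).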

[17] = test system: A549; test: Induction of apoptosis in human A549 cells assessed as viable cells at cytotoxic IC50 concentration after 24 hrs by Annexin V-FITC/propidium iodide dual staining based flow cytometry (reference value: 84.8%); type: functional
[18] = test system: A549; test: Induction of apoptosis in human A549 cells assessed as late apoptotic cells at cytotoxic IC50 concentration after 24 hrs by Annexin V-FITC/propidium iodide dual staining based flow cytometry (reference value: 1.6%); type: functional
[19] = test system: A549; test: Induction of apoptosis in human A549 cells assessed as formation of fragmented nuclei at cytotoxic IC50 concentration after 24 hrs by Hoechst 33242-staining based fluorescent microscopy; type: functional, cell-based; outline: as §1
[20] = test system: A549; test: Induction of ROS production in human A549 cells at cytotoxic IC50 concentration after 24 hrs by DCFH-DA-dye based fluorescent microscopy; type: functional, cell-based
[21] = test system: A549; test: Antimigratory activity in human A549 cells assessed as reduction in wound healing at cytotoxic IC50 concentration after 24 to 48 hrs by phase contrast microscopy; type: functional, cell-based
Outline: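 A549 cells (5×10^5/well) grown 24 h to confluent monolayer, scratched with sterile 200 µL pipette tip, washed twice with PBS. Medium with compound at its IC50 added; untreated wells as control. Wound closure photographed by phase contrast microscopy at 0, 24 and 48 h in three or more random fields.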

| Structure (SMILES) | IC50 [1] [µM] | IC50 [2] [µM] | IC50 [3] [µM] | IC50 [4] [µM] | IC50 [5] [µM] | IC50 [6] [µM] | also measured |
| --- | --- | --- | --- | --- | --- | --- | --- |
| COc1cc(-c2nc3cc(/C=C4\SC(=O)N(Cc5cccc(C)c5)C4=O)ccc3[nH]2)cc(OC)c1OC | 4.58 | 4.37 | 18.9 | 0.93 | 1.44 | 3.26 |  |
| COc1cc(OC)c(-c2nc3cc(/C=C4\SC(=O)N(CC(=O)N5CCOCC5)C4=O)ccc3[nH]2)cc1OC | 1.12 | 11.7 | 35.7 | 0.66 | 0.51 | 21.3 |  |
| COc1cc(-c2nc3cc(/C=C4\SC(=O)N(CC(=O)c5ccccc5)C4=O)ccc3[nH]2)cc(OC)c1OC | 0.57 | > 50 | 13.6 | 0.88 | 26.3 | > 50 |  |
| COc1cc(-c2nc3cc(/C=C4\SC(=O)N(CC(=O)N5CCCC5)C4=O)ccc3[nH]2)cc(OC)c1OC | 2.47 | 8.37 | 12.7 | 0.91 | 4.78 | 2.88 |  |
| COc1cc(-c2nc3cc(/C=C4\SC(=O)NC4=O)ccc3[nH]2)ccc1OCC(C)C | 4.45 | 2.98 | 14.1 | 5.11 | 5.22 | 7.78 |  |
| COc1cc(OC)c(-c2nc3cc(/C=C4\SC(=O)N(Cc5cccc(C)c5)C4=O)ccc3[nH]2)cc1OC | 0.19 | 0.63 | 3.35 | 0.13 | 0.18 | 1.78 | selectivity ratio [7]: 17.6; selectivity ratio [8]: 1.9; selectivity ratio [9]: 25.8; selectivity ratio [10]: 5.3; selectivity ratio [11]: 18.6 |
| COc1ccc(-c2nc3cc(/C=C4\SC(=O)N(CC(=O)N5CCOCC5)C4=O)ccc3[nH]2)cc1OC | 3.32 | > 50 | > 50 | 8.93 | 7.51 | > 50 |  |
| COc1cc(CN2C(=O)S/C(=C\c3ccc4[nH]c(-c5cc(OC)c(OC)c(OC)c5)nc4c3)C2=O)cc(OC)c1OC | 0.98 | 10.2 | 16.6 | 0.53 | 2.24 | 0.27 |  |
| COc1cc(OC)c(-c2nc3cc(/C=C4\SC(=O)NC4=O)ccc3[nH]2)cc1OC | 6.35 | 6.32 | 15.3 | 1.84 | 15.4 | 24.5 |  |
| COc1cc(-c2nc3cc(/C=C4\SC(=O)N(CC(=O)N5CCOCC5)C4=O)ccc3[nH]2)cc(OC)c1OC | 1.68 | 5.94 | 18.8 | 2.93 | 16.3 | 14.9 |  |
| COc1ccc(-c2nc3cc(/C=C4\SC(=O)N(CC(=O)c5ccccc5)C4=O)ccc3[nH]2)cc1OC | 0.59 | 0.43 | 27.8 | 0.74 | 7.48 | 2.04 |  |
| COc1ccc(-c2nc3cc(/C=C4\SC(=O)NC4=O)ccc3[nH]2)cc1OC | 2.43 | 8.72 | 21.7 | 0.57 | 7.83 | 13.6 |  |
| COc1cc(-c2nc3cc(/C=C4\SC(=O)N(CC(=O)N5CCCCC5)C4=O)ccc3[nH]2)cc(OC)c1OC | 3.65 | 14.7 | 21.5 | 0.98 | 23.3 | 34.9 |  |
| COc1cc(OC)c(-c2nc3cc(/C=C4\SC(=O)N(CC(=O)N5CCCCC5)C4=O)ccc3[nH]2)cc1OC | 8.76 | > 50 | > 50 | 14.5 | 6.89 | > 50 |  |
| COc1cc(-c2nc3cc(/C=C4\SC(=O)N(Cc5cc(OC)c(OC)c(OC)c5)C4=O)ccc3[nH]2)ccc1OCC(C)C | 0.16 | 0.11 | 6.65 | 0.096 | 0.25 | 4.37 | Activity [12]: 37.3%; inhibition [13]: Active; selectivity ratio [7]: 41.6; Activity [14]: 21.9%; Activity [15]: 3.7%; Activity [16]: Active; selectivity ratio [8]: 1.5; Activity [17]: 66.1%; selectivity ratio [9]: 69.3; Activity [18]: 8.3%; Activity [19]: Active; Activity [20]: Active; Activity [21]: Active; selectivity ratio [10]: 60.5; selectivity ratio [11]: 26.6 |
| COc1cc(-c2nc3cc(/C=C4\SC(=O)NC4=O)ccc3[nH]2)cc(OC)c1OC | 3.12 | 12 | 13.6 | 3.57 | 1.67 | 6.83 |  |
| COc1ccc(-c2nc3cc(/C=C4\SC(=O)N(Cc5cc(OC)c(OC)c(OC)c5)C4=O)ccc3[nH]2)cc1OC | 0.27 | > 50 | 6.76 | 0.13 | 0.32 | 29.1 | Activity [12]: 31.6%; inhibition [13]: Active; selectivity ratio [7]: 25.3; Activity [14]: 25.1%; Activity [15]: 2.7%; Activity [16]: Active; Activity [17]: 63.5%; selectivity ratio [9]: 52; Activity [18]: 8.7%; Activity [19]: Active; Activity [20]: Active; Activity [21]: Active; selectivity ratio [11]: 21.1 |
| COc1cc(-c2nc3cc(/C=C4\SC(=O)N(Cc5ccccc5)C4=O)ccc3[nH]2)cc(OC)c1OC | 0.66 | 2.5 | 8.21 | 0.67 | 0.95 | 2.29 |  |
